Measurements: ChEMBL document CHEMBL4680319, “Synthesis and evaluation of tiaprofenic acid-derived UCHL5 deubiquitinase inhibitors” (Bioorg Med Chem, 2021)
Active and inactive are the calls of the source. The calls are words filed in the database; no cut-off is given here.

Experiments:
[1] = target: T1, Ubiquitin carboxyl-terminal hydrolase isozyme L5 (Homo sapiens, UniProt Q9Y5K5); test: (§1) Inhibition of N-terminal His6-tagged recombinant human UCHL5 expressed in Escherichia coli BL21 (DE3) codon cells assessed as reduction in cleavage of Ubiquitin-Rhodamine110-glycine to Ubiquitin and Rhodamine110-glycine using Ub-Rho 110 as substrate incubated for 30 mins by fluorescence based assay
T1 sequence (Q9Y5K5 whole entry): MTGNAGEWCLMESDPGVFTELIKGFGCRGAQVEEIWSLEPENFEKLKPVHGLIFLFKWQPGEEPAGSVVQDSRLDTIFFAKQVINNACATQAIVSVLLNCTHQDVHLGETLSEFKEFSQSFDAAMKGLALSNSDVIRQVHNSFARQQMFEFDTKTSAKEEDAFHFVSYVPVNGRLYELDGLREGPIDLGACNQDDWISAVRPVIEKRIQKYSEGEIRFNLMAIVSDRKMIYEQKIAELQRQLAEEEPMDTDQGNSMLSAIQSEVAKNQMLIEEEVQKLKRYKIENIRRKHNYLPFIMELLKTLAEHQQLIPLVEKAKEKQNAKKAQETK
In short: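 His-tagged human UCHL5 from pET151 in E. coli BL21(DE3) codon+ RIL, Ni-NTA purified; 0.464 nM enzyme, 1 μM Ub-Rho in 50 mM Tris-HCl pH 7.5, 150 mM NaCl, 0.1 mg/ml ovalbumin, 0.5 mM EDTA, 2.5 mM DTT; started by enzyme addition.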

Homo sapiens = species: Homo sapiens; test: as §1, with “[…] N-terminal GST/His6-tagged RPN13” for “expressed”, “substrate at 100 uM” for “substrate”, “assay relative to control” for “assay”
In short: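 UCHL5 (0.464 nM, His-tagged, Ni-NTA purified from E. coli) combined with separately expressed Rpn13 (915 nM); each derivative tested at 100 μM. Buffer 50 mM Tris-HCl pH 7.5, 150 mM NaCl, 0.1 mg/ml ovalbumin, 0.5 mM EDTA, 2.5 mM DTT. Reaction started with UCHL5; Ub-Rho 1 μM; fluorescence ex 485/em 535 nm read over 30 min at RT. n = 2 independent experiments.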

[2] = target: T2, Ubiquitin carboxyl-terminal hydrolase isozyme L5 (Homo sapiens) (UniProt Q9Y5K5); test: Inhibition of UCHL5 in human MDA-MB-231 cells assessed as reduction in enzyme-Ub-VS conjugation at 25 to 50 uM preincubated for 30 mins followed by incubation with Ub-VS for 11 mins in presence of Ub-VS by Western blot analysis; type: cell-based; conditions: dose 25-50 µM, time 41.0 min
T2 sequence (whole entry): T1 sequence (Q9Y5K5 whole entry)
In short: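 Lysate (20 μg protein) preincubated with inhibitor 30 min at RT in same buffer without detergent, then Ub-VS 1 μM for 11 min at RT; SDS quench, 12% SDS-PAGE, anti-UCHL5 and β-actin blot; 2 independent experiments.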

[3] = target: Ubiquitin carboxyl-terminal hydrolase isozyme L1 (Homo sapiens) (UniProt P09936); test: as §1, with “of” for “of N-terminal His6-tagged”, “N-terminal MET and His6-tagged UCHL1 (Gln2 to Ala223 residues)” for “UCHL5”, “coli” for “coli BL21 (DE3) codon cells”
In short: (§2)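 Commercial enzymes at UCHL1 1.2 nM or UCHL3 32 pM, with 1 μM Ub-Rho in 50 mM Tris-HCl pH 7.5, 150 mM NaCl, 0.1 mg/ml ovalbumin, 0.5 mM EDTA, 2.5 mM DTT.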

[4] = target: T3, Ubiquitin carboxyl-terminal hydrolase isozyme L1 (Homo sapiens, UniProt P09936); test: as above; in short: as §2
T3 sequence (P09936 whole entry): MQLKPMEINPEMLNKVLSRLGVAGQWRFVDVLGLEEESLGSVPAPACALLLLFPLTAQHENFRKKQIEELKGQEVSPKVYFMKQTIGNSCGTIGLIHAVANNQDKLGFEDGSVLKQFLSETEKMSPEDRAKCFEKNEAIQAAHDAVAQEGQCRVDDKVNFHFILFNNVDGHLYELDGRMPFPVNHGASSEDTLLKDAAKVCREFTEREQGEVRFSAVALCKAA

[5] = target: T4, Ubiquitin carboxyl-terminal hydrolase isozyme L3 (Homo sapiens) (UniProt P15374); test: (§3) Inhibition of recombinant human UCHL3 assessed as reduction in cleavage of Ubiquitin-Rhodamine110-glycine to Ubiquitin and Rhodamine110-glycine using Ub-Rho 110 as substrate incubated for 30 mins by fluorescence based assay; in short: as §2
T4 sequence (whole entry): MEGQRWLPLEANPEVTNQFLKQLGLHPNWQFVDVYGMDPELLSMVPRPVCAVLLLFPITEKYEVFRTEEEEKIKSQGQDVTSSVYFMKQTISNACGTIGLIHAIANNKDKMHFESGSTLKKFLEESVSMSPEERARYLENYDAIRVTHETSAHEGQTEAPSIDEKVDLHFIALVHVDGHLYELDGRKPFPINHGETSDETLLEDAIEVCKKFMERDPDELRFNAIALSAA

[6] = target: T5, Ubiquitin carboxyl-terminal hydrolase isozyme L3 (Homo sapiens, UniProt P15374); test: as §3; in short: as §2
T5 sequence (P15374 whole entry): T4 sequence (whole entry)

[7] = target: T2, Ubiquitin carboxyl-terminal hydrolase isozyme L5 (Homo sapiens); test: Potency index, ratio of (R)-tiaprofenic acid IC50 to test compound IC50 for inhibition of N-terminal His6-tagged recombinant human UCHL5 expressed in Escherichia coli BL21 (DE3) codon cells incubated for 30 mins by fluorescence based assay

Compound | IC50 [1] | other results
Nc1ccc(-c2cn(Cc3cccc(-c4ccccc4C(=O)O)c3)nn2)cc1 | 116 µM | 
Nc1ccc(-c2cn(Cc3cc(C(=O)O)cc(-c4ccccc4C(=O)O)c3)nn2)cc1 | 80.5 µM | 
CC(C(=O)O)c1ccc(C(=O)c2cccc(-c3occc3C(=O)O)c2)s1 (stereo not given) | 75.7 µM | 
CC(C(=O)O)c1ccc(C(=O)c2ccccc2)s1 (stereo not given) [TIAPROFENIC ACID] | 2950 µM | 
CC(=O)Nc1cccc(-c2cn(Cc3cc(C(=O)O)cc(-c4ccccc4C(=O)O)c3)nn2)c1 | 96.2 µM | 
CC(C(=O)O)c1ccc(C(=O)c2cccc(-c3ccccc3C(=O)O)c2)s1 (stereo not given) | 89.1 µM | Ratio IC50 [7]: 33

The remaining molecules from weak to strong by IC50 [1], led by results:

IC50 [1] | Compound | other results
284 µM | Nc1ccc(-c2cn(Cc3cc(C(=O)O)cc(-c4ccc(C(=O)O)cc4)c3)nn2)cc1 | 
252 µM | O=C(O)c1cc(Cn2cc(-c3cccnc3)nn2)cc(-c2ccccc2C(=O)O)c1 | 
215 µM | O=C(O)c1cc(Cn2cc(-c3ccc(NC(=O)c4ccccc4)cc3)nn2)cc(-c2ccccc2C(=O)O)c1 | 
84.5 µM | NS(=O)(=O)Nc1ccc(-c2cn(Cc3cc(C(=O)O)cc(-c4ccccc4C(=O)O)c3)nn2)cc1 | 
80.9 µM | CC(=O)Nc1ccc(-c2cn(Cc3cc(C(=O)O)cc(-c4ccccc4C(=O)O)c3)nn2)cc1 | 
72.6 µM | Nc1cccc(-c2cn(Cc3cc(C(=O)O)cc(-c4ccccc4C(=O)O)c3)nn2)c1 | 
32.9 µM | Nc1ccc(-c2cn(Cc3cc(C(=O)O)cc(-c4cccc(C(=O)O)c4)c3)nn2)cc1 | inhibition (Homo sapiens): 70%; inhibition [2]: Active; inhibition [3]: Dose-dependent effect; IC50 [4]: 92 µM; inhibition [5]: Dose-dependent effect; IC50 [6]: 74 µM
